SMILES strings stand for the structures. ≈ marks a conversion by molar mass, not a printed value.

What all share (type): functional
One assay concerns HCT-8. The assay can be described thus: Growth inhibition of human HCT8 cells. To be noted: read-out: ED50 (the source's name). Put shortly: (§1)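 In-house cytotoxicity assay following an NCI protocol, run on a panel of human tumour lines: KB nasopharyngeal epidermoid carcinoma and HCT-8 ileocecal adenocarcinoma. Potency is reported as ED50 in µg/mL.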
The subject of the next assay is SK-MEL-5. Briefly: Growth inhibition of human SK-MEL-5 cells. The note with it: read-out: ED50 (the source's name). Put shortly: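 Tested at the NCI in its human disease-oriented in vitro screen of 60 tumour cell lines, following the Monks et al. methods. Activity is expressed as GI50, given as log molar values.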
In a further assay the test system is KB. The assay can be described thus: Growth inhibition of human KB cells. To be noted: read-out: ED50 (the source's name). Put shortly:
as §1

The next assay relates to COLO 205. Briefly: Growth inhibition of human COLO205 cells. The note with it: read-out: ED50 (the source's name).
The next assay has as its system HOP-18. The assay can be described thus: Growth inhibition of human HOP18 cells.
The test system of the next assay is MOLT-4. Briefly: Growth inhibition of human MOLT4 cells.
For a further assay, the system named is NCI-H522. The assay can be described thus: Growth inhibition of human NCI-H522 cells.

Turning to `COc1cccc2c3c([nH]c12)C(=O)C=C(C)C3=O`, the EC50 turned out to be 5.3 µg/mL (≈ 22 µM) in the assay on HCT-8, 3.55 µg/mL (≈ 14.7 µM) in the assay with SK-MEL-5, 4.95 µg/mL (≈ 20.5 µM) with KB and 4.22 µg/mL (≈ 17.5 µM) in the assay with COLO 205.

On to `COc1ccc2c3c([nH]c2c1)C(=O)C(C)=CC3=O`, for which the EC50 with HCT-8 came out at 5.09 µg/mL (≈ 21.1 µM); with SK-MEL-5 it was 3.92 µg/mL (≈ 16.2 µM); in the assay on KB, 4.51 µg/mL (≈ 18.7 µM); in the assay on COLO 205 it was 4.51 µg/mL (≈ 18.7 µM).

On to `COc1ccc2c3c([nH]c2c1)C(=O)C=C(C)C3=O`, for which the EC50 in the assay on HCT-8 was > 20 µg/mL; in the assay with SK-MEL-5, 7.25 µg/mL (≈ 30.1 µM); in the assay with KB, > 20 µg/mL; with COLO 205, > 20 µg/mL.

`CC(C)=CCCC1(C)C=Cc2c(c(C)cc3c2[nH]c2cc(O)ccc23)O1` (configuration not stated): the GI50 in the assay on HOP-18 was 7.41 µM; with MOLT-4, 3.24 nM; with NCI-H522 it was 6.76 µM. For the same molecule, the TGI in the assay with MOLT-4 (read-out: pTGI) was > 25.1 µM.

For the molecule `CC1=CC(=O)c2c([nH]c3ccc(Cl)cc23)C1=O`, the EC50 in the assay with HCT-8 was found to be 5.5 µg/mL (≈ 22.4 µM); in the assay on SK-MEL-5, 5.5 µg/mL (≈ 22.4 µM); in the assay on KB, 3.52 µg/mL (≈ 14.3 µM); in the assay with COLO 205, 4.42 µg/mL (≈ 18 µM).

On to `CC1=CC(=O)c2[nH]c3ccc(C)cc3c2C1=O`, for which the EC50 in the assay with HCT-8 is 6.49 µg/mL (≈ 28.8 µM); in the assay on SK-MEL-5, 0.66 µg/mL (≈ 2.93 µM); in the assay on KB, 0.92 µg/mL (≈ 4.08 µM); in the assay on COLO 205, 3.52 µg/mL (≈ 15.6 µM).

As to `CC1=CC(=O)c2[nH]c3ccc(Cl)cc3c2C1=O`, the EC50 with HCT-8 is 6.45 µg/mL (≈ 26.3 µM); in the assay on SK-MEL-5, 0.83 µg/mL (≈ 3.38 µM); in the assay on KB it was 4.39 µg/mL (≈ 17.9 µM); with COLO 205 it was > 20 µg/mL.

As to `CC1=CC(=O)c2[nH]c3ccc(F)cc3c2C1=O`, the EC50 with HCT-8 worked out at 5.88 µg/mL (≈ 25.7 µM); with SK-MEL-5, 2.51 µg/mL (≈ 11 µM); in the assay on KB it was 5.25 µg/mL (≈ 22.9 µM); with COLO 205 it was 9.19 µg/mL (≈ 40.1 µM).

(Values after ChEMBL document CHEMBL1142636 (2000).)
